Here are results for 1 compound from ChEMBL document CHEMBL5705899 (Biochem J, 2014).

In experiment [1] the target is Protein kinase C gamma type (Homo sapiens) (UniProt P05129). Nature of the experiment: Inhibition of human PKCgamma at 1 uM using 3xChocktide-PKC as substrate in presence of 33P-ATP by ProQinase assay.
Experiment [2] addresses Ephrin type-B receptor 1 (Homo sapiens) (UniProt P54762). Nature of the experiment: Inhibition of recombinant human N-terminal His6-tagged EPHB1 (565 to 984 residues) expressed in baculovirus infected Sf21 cells assessed as remaining activity at 1 uM using Poly (Glu,Tyr) as substrate incubated for 30 mins in presence of [gamma-33P]ATP by filter binding method relative to control.

Experiment [3] addresses Calcium/calmodulin-dependent protein kinase kinase 2 (Homo sapiens) (UniProt Q96RR4). Briefly: Inhibition of recombinant human N-terminal GST-tagged CAMKKbeta (1 to 541 residues) expressed in Escherichia coli assessed as remaining activity at 1 uM using DGEFLRTSCGSPNYAARRR as substrate incubated for 30 mins in presence of [gamma-33P]ATP by filter binding method relative to control.

Experiment [4] addresses Serine/threonine-protein kinase BRSK2 (Homo sapiens) (UniProt Q8IWQ3). Briefly: Inhibition of recombinant human N-terminal His6-tagged BRSK2 (2 to 674 residues) expressed in baculovirus infected Sf21 cells assessed as remaining activity at 1 uM using KKLNRTLSFAEPG as substrate incubated for 30 mins in presence of [gamma-33P]ATP by filter binding method relative to control.

For experiment [5], the target named is CDK8/Cyclin C (Homo sapiens) (UniProt P49336+P24863). Nature of the experiment: Inhibition of human CDK8/CyclinC at 1 uM using RBER-CHKtide as substrate in presence of 33P-ATP by ProQinase assay. In kind it is protein-complex assay.
In experiment [6] the target is Serine/threonine-protein kinase Nek7 (Homo sapiens) (UniProt Q8TDX7). Briefly: Inhibition of human NEK7 at 1 uM using casein as substrate in presence of 33P-ATP by ProQinase assay.
The target in experiment [7] is Tyrosine-protein kinase ITK/TSK (Homo sapiens) (UniProt Q08881). Nature of the experiment: Inhibition of human ITK at 1 uM using polyEY as substrate in presence of 33P-ATP by ProQinase assay.
Experiment [8] deals with Phosphorylase b kinase gamma catalytic chain, skeletal muscle/heart isoform (Homo sapiens) (UniProt Q16816). Briefly: Inhibition of human PHKG1 at 1 uM using 3xChocktide-PKC as substrate in presence of 33P-ATP by ProQinase assay.
The target in experiment [9] is Death-associated protein kinase 1 (Homo sapiens) (UniProt P53355). Nature of the experiment: Inhibition of recombinant human N-terminal GST-tagged DAPK1 (1 to 363 residues) expressed in Escherichia coli assessed as remaining activity at 1 uM using KKLNRTLSFAEPG as substrate incubated for 30 mins in presence of [gamma-33P]ATP by filter binding method relative to control.

The target of experiment [10] is Serine/threonine-protein kinase WNK1 (Homo sapiens) (UniProt Q9H4A3). Nature of the experiment: Inhibition of recombinant human WNK1 (1 to 661 residues) expressed in baculovirus infected Sf21 cells assessed as remaining activity at 1 uM using YLRRRLSDSNF as substrate incubated for 30 mins in presence of [gamma-33P]ATP by filter binding method relative to control.

In experiment [11] the target is Homeodomain-interacting protein kinase 3 (Homo sapiens) (UniProt Q9H422). Briefly: Inhibition of recombinant human N-terminal GST-tagged HIPK3 (161 to 562 residues) expressed in Escherichia coli assessed as remaining activity at 1 uM using MBP as substrate incubated for 30 mins in presence of [gamma-33P]ATP by filter binding method relative to control.
The target in experiment [12] is Phosphatidylinositol 4,5-bisphosphate 3-kinase catalytic subunit alpha isoform (Homo sapiens, UniProt P42336). Nature of the experiment: Inhibition of PI3Kalpha (unknown origin) using PtdIns(4,5)P2 as substrate preincubated for 20 mins followed by substrate addition and measured after 80 mins by Kinase-Glo assay. In short, it runs like this: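 PIK3CA at 20 nM in 50 mM Tris/HCl pH 7.4, 0.05% CHAPSO, 10 mM MgCl2 and 2.1 mM DTT was pre-incubated with inhibitor at varying concentrations for 20 min. Then 80 μM PtdIns(4,5)P2 and 8 μM ATP (below apparent Km) were added, with 2% DMSO final. The reaction ran 80 min at ambient temperature, followed by Kinase-Glo Plus for 20 min and a luminescence read.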
(In general: Kinase-Glo reads ATP consumption through a luciferase reaction.)

Experiment [13] deals with Serine/threonine-protein kinase PLK1 (Homo sapiens) (UniProt P53350). Nature of the experiment: Inhibition of recombinant human N-terminal His6-tagged PLK1 (1 to 603 residues) expressed in baculovirus infected Sf21 cells assessed as remaining activity at 1 uM using ISDELMDATFADQEAKKK as substrate incubated for 30 mins in presence of [gamma-33P]ATP by filter binding method relative to control.

Experiment [14] concerns the target Diacylglycerol kinase zeta (Homo sapiens) (UniProt Q13574). Briefly: Inhibition of recombinant human N-terminal His6-tagged DGKzeta (1 to 929 residues) expressed in baculovirus expression system at 1 uM using diacyl-glycerol as substrate incubated for 40 mins by ADP-Glo assay. Background: In ADP-Glo the light output rises with the ADP produced.
Experiment [15] has as its target Choline/ethanolamine kinase (Homo sapiens) (UniProt Q9Y259). Nature of the experiment: Inhibition of recombinant human N-terminal GST-tagged CHKbeta (1 to 395 residues) expressed in Escherichia coli at 1 uM using choline chloride as substrate incubated for 40 mins by ADP-Glo assay.
In experiment [16] the target is Serine/threonine-protein kinase B-raf (Homo sapiens) (UniProt P15056). Nature of the experiment: Inhibition of human BRAF at 1 uM using MEK1-K97M as substrate in presence of 33P-ATP by ProQinase assay.
Experiment [17] has as its target Myotonin-protein kinase (Homo sapiens) (UniProt Q09013). Nature of the experiment: Inhibition of human DMPK at 1 uM using RBER-CHKtide as substrate in presence of 33P-ATP by ProQinase assay.
Experiment [18] deals with Tyrosine-protein kinase ABL1 (Homo sapiens) (UniProt P00519). Nature of the experiment: Inhibition of recombinant human N-terminal GST-tagged ABL (118 to 535 residues) expressed in Escherichia coli co-expressed with His-tagged YopH assessed as remaining activity at 1 uM using EAIYAAPFAKKK as substrate incubated for 30 mins in presence of [gamma-33P]ATP by filter binding method relative to control.

Experiment [19] addresses Ribosomal protein S6 kinase alpha-1 (Homo sapiens) (UniProt Q15418). Nature of the experiment: Inhibition of human RPS6KA1 at 1 uM using RBER-CHKtide as substrate in presence of 33P-ATP by ProQinase assay.

Activity calls are given as the source filed them. No cut-off for these calls is given here.

Sequence of Serine/threonine-protein kinase PLK1 (Homo sapiens) (P53350 whole entry, the tested form may be a part): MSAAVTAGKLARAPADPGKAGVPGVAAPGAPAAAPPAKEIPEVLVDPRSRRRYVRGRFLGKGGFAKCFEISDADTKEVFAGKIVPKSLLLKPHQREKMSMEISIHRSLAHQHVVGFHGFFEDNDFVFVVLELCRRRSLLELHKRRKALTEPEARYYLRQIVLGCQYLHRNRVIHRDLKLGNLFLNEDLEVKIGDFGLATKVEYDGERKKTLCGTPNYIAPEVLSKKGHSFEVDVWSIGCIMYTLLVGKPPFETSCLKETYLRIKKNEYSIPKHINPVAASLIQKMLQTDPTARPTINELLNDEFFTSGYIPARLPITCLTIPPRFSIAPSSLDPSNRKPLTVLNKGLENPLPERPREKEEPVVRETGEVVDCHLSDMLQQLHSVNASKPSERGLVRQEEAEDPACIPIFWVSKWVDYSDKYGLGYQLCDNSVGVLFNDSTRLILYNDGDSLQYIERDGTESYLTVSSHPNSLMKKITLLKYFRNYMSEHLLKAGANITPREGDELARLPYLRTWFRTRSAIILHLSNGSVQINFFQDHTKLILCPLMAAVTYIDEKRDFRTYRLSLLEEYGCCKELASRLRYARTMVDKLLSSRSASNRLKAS
Sequence of Myotonin-protein kinase (Homo sapiens) (Q09013 whole entry, the tested form may be a part): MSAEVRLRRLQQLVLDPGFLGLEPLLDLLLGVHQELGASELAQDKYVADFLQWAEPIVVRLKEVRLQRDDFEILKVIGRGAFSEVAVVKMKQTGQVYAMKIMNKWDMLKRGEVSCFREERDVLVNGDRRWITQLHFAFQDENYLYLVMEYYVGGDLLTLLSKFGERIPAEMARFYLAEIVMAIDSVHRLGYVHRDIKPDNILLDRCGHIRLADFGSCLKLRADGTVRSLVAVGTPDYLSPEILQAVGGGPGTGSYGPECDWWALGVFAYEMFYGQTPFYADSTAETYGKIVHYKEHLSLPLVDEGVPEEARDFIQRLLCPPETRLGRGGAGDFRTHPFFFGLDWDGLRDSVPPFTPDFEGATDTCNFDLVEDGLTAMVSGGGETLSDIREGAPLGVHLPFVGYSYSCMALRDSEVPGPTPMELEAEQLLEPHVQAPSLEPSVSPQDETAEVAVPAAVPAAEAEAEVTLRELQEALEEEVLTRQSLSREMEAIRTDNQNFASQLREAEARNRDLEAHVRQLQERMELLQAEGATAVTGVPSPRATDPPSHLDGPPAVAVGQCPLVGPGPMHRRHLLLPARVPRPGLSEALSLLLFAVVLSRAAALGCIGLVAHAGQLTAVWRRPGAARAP
Sequence of Tyrosine-protein kinase ABL1 (Homo sapiens) (P00519 whole entry, the tested form may be a part): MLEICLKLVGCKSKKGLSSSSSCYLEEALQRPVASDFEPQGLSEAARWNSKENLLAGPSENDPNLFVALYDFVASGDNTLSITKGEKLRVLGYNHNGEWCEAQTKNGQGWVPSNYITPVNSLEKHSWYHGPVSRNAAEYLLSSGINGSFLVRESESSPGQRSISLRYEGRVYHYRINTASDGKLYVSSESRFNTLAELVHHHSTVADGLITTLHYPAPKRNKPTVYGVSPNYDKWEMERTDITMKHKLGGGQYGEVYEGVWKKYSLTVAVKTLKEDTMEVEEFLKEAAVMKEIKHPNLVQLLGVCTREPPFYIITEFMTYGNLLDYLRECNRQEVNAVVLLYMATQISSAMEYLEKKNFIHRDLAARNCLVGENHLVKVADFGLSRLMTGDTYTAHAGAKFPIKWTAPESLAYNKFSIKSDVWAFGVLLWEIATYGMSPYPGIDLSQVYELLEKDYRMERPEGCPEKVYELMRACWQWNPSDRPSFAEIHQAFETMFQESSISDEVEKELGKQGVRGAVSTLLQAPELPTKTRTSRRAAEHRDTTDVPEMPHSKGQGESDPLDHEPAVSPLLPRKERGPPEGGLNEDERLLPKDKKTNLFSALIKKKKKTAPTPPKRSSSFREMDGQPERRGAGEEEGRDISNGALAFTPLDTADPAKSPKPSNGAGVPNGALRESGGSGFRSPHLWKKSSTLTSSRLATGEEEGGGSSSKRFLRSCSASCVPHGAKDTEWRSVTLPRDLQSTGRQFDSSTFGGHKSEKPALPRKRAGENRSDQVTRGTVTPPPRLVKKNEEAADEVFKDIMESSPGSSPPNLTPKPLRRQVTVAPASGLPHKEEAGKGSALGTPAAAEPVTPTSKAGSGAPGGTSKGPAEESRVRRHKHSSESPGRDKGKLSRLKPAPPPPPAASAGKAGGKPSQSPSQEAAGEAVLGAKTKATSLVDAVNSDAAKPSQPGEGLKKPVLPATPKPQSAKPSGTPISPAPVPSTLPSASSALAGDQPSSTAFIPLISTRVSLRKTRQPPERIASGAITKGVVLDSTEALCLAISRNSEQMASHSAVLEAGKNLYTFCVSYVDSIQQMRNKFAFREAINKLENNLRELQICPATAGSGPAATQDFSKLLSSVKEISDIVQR
Sequence of Death-associated protein kinase 1 (Homo sapiens) (P53355 whole entry, looked up, the tested form may be a part): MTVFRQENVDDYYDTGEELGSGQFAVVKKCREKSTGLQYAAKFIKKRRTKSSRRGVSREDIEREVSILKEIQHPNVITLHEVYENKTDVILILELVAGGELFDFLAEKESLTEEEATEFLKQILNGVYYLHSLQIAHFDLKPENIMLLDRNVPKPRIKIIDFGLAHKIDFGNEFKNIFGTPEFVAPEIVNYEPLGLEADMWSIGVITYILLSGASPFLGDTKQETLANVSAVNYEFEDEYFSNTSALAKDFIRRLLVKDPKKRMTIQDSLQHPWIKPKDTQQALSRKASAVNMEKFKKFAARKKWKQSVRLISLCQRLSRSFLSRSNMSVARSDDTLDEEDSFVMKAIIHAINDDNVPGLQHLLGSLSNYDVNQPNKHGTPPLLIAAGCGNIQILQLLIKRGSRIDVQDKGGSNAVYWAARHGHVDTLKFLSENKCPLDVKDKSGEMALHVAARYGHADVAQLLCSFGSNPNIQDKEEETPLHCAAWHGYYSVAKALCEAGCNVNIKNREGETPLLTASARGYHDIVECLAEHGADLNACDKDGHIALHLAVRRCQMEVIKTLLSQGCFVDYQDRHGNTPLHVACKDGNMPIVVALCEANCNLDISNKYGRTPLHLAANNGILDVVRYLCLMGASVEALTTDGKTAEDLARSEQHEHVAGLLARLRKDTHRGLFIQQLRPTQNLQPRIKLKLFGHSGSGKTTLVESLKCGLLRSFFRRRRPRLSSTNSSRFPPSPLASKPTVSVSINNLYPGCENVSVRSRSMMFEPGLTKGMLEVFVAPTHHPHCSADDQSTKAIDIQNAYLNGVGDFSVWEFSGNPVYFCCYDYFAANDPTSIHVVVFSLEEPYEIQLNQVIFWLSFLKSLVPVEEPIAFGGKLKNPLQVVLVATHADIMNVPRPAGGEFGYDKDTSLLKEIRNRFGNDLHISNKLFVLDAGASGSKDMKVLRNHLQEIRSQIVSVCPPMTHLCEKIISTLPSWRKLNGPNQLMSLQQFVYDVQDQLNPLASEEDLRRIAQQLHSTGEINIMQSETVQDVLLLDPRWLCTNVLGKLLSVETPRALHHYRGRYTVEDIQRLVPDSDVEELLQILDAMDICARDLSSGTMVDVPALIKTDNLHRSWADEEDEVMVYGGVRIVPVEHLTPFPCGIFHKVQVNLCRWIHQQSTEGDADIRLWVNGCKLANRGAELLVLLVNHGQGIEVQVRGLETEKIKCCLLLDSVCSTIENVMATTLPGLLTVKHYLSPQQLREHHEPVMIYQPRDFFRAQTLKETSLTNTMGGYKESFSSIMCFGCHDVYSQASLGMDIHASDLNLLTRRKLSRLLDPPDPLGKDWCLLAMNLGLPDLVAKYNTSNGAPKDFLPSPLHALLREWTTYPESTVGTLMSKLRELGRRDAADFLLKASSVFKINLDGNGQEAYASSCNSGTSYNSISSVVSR
Sequence of Calcium/calmodulin-dependent protein kinase kinase 2 (Homo sapiens) (Q96RR4 2-588 limits assumed): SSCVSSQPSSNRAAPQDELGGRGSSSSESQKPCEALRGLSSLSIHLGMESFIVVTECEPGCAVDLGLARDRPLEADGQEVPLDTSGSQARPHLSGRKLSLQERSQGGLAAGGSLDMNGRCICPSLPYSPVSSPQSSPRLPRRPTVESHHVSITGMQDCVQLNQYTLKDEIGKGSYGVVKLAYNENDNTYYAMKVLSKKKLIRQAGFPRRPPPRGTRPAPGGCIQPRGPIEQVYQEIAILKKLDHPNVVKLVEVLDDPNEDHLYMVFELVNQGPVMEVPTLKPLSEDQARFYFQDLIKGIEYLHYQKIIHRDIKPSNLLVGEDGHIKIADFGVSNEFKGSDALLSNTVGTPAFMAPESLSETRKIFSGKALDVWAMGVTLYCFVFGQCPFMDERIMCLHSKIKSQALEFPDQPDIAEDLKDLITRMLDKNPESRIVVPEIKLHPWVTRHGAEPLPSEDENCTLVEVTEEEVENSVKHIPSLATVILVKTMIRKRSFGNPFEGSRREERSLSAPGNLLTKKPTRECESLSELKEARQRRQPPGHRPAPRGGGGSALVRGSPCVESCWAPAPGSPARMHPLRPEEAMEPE

Broadly, the IC50 is the concentration that inhibits the measured activity by half. Read a high IC50 as lower potency. With `CC(C)(O)CNc1ncc(-c2ccnc(Nc3ccnc(Cl)c3)n2)c(CC2CC2)n1`, the inhibition result in [1], in experiment [5], in [6], in experiment [7], in experiment [8] and in experiment [14] was “inactive” throughout. Also, the inhibition result in experiment [15], in experiment [16], in experiment [17] and in experiment [19] was “inactive” in each case. Also, the Activity in experiment [2] came out at 99%; in experiment [3], 108%; in experiment [4], 98%; in experiment [9], 96%; in experiment [10], 116%; in [11], 117%. In addition, the results for the Activity in [13] and in experiment [18] were 114% and 87%, respectively. The same compound returned an IC50 in experiment [12] of 8.04 µM.
